Screens from PubChem BioAssay.
CAL PDZ FP-1 = blocks peptide binding to human CAL PDZ domain; Q9HD26; 330,000 tested, 0.02% active; purified CAL PDZ, TMR-peptide fluorescence polarization, 1 h; inhibition, % at 20 µM;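 active means highest replicate inhibition of at least 40%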;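 further: plate controls were DMSO neutral control wells for no effect and unlabeled competitor peptide control wells for full effect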
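material = purified tagged CAL PDZ domain construct (CerCALP) | buffer or medium = sodium phosphate/NaCl buffer pH 7.4 with TCEP, IgG, Thesit | reagent = TMR-labelled reporter peptide T*-PRC34 bound in PDZ groove | incubation = 1 h room-temperature incubation prior to read | measured by = fluorescence polarization (mP) | evaluation = percent inhibition from loss of millipolarization | control set = unlabelled peptide and DMSO controls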
AI-2 QS mod = modulators of Vibrio harveyi AI-2 quorum sensing system; Vibrio harveyi JMH597 AI-2 luminescence/OD600 ratio, 9 h; active compounds read low; strain lacks LuxN and CqsS sensors; 0 = neutral-control median; activity change, % at 7.5 µM; 300,000 tested, 0.4% active; AID 2094; in the data active means activity change below about -75%, passing the limit was not always enough;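 further: luminescence divided by OD600 gain over 9 h not by final OD600 alone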
CAL PDZ FP-2 = inhibitors of human CAL PDZ peptide binding; Q9HD26; purified CAL PDZ, TMR-peptide fluorescence polarization, 1 h; inhibition, % at 24.9 µM; 300,000 tested, 0.92% active; AID 602252;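 active means mean inhibition of at least 30% with at least half of replicates also reaching 30%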;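 further: 0% = DMSO neutral control and 100% = excess unlabeled competitor peptide PRC23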
ARNT TACC3 PPI = disrupts binding between human ARNT and TACC3; Q9Y6A5; AlphaScreen His-ARNT PAS-B/GST-TACC3 binding, luminescence; TACC3 fragment carries E629A point mutation; inhibition, % at 9.99 µM; 390,000 tested, 0.66% active;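 active means mean inhibition of replicates at least 50% and at least half of replicates each reaching 50%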;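 further: 0% = complete ARNT plus TACC3 wells and 100% = ARNT alone without TACC3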
Rce1 inh = blocks yeast Ras-converting enzyme; 290,000 tested, 0.27% active; yeast membranes, quenched prenylated peptide cleavage fluorescence; calls only; Q03530; AID 2563;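 active means fall in fluorescence gain of 50% or more versus controls, with final raw signal at or below 3038400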;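 further: plate controls were neutral control wells for no effect and wells lacking membranes for full effect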
Target sequence (Q03530 whole entry, looked up): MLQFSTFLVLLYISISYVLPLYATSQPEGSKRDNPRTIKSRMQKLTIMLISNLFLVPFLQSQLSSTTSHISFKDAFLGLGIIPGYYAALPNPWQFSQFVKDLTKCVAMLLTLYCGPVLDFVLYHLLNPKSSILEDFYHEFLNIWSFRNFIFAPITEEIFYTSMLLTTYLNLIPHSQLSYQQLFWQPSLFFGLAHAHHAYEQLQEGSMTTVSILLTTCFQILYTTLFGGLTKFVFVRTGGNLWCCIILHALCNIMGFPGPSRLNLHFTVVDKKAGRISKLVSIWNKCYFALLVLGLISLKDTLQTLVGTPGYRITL
The depositor's hits bear a star; i = inactive; nt = no result given; + = active, no number. Shown are actives, neighbours in structure and some others; about 1.7% of the full set was active somewhere.

SMILES	CAL PDZ FP-1	AI-2 QS mod	CAL PDZ FP-2	ARNT TACC3 PPI	Rce1 inh
CCCOc1ccc(-c2nc3c(c(=O)[nH]c(=O)n3Cc3ccccc3)n2CCO)cc1OCC	0	10	-4	nt	+
COc1cc(-c2nnc(NC(=O)CS(=O)(=O)c3ccc(C)cc3)o2)cc(OC)c1OC	-3	17	-1	45*	i
N#Cc1ccc(Oc2cccc3cccnc23)c([N+](=O)[O-])c1	nt	8	-5	-1	i
Cc1cc(C(=O)NP(=O)(N2CCOCC2)N2CCOCC2)c(C)n1-c1ccc(N(C)C)cc1	-1	34	88*	15	i
COc1ccc(S(=O)(=O)N(C)C[C@@H]2Oc3ccc(NC(=O)Nc4ccc(F)cc4)cc3C(=O)N([C@H](C)CO)C[C@@H]2C)cc1	nt	nt	nt	0	nt
Cc1cc(C)n2c(nc3ccccc32)c1C(=O)NN	nt	12	nt	nt	i
CCOC(=O)c1c(S(=O)(=O)NCC(=O)N2CCN(c3ccccc3OC)CC2)c(C)n(C)c1C	0	13	-7	-1	i
Cc1ccc2nc(N3CCN(Cc4nnnn4C4CCCC4)CC3)c(C#N)cc2c1	-2	19	55*	-11	i
Cc1ccc(C(=O)/C=C/C(=O)O)cc1	-2	-40	-2	nt	nt
CO[C@H]1CN(C)C(=O)c2cc(NS(=O)(=O)c3cn(C)cn3)ccc2OC[C@H](C)N(CCC(F)(F)F)C[C@H]1C	nt	nt	nt	-2	nt
N#Cc1ccc(NC(=O)Nc2ccc(Cl)cc2)cc1	-4	-147*	-1	-4	i
COc1ccc(-c2nnc(SCC(=O)NCc3ccco3)o2)cc1	-3	-1	-4	3	i
OC1(C#CCCN2CCCCC2)c2ccccc2-c2ccccc21	12	10	50*	-1	i
O=C(/C=C/c1ccc(Br)cc1)NCc1cccs1	-2	-31	-8	-3	i
Cc1nc(N)sc1C(=O)N/N=C/c1c[nH]c2ccccc12	-1	20	-2	14	i
CCCNC(=O)[C@@H]1[C@@H](CO)[C@@H]2Cn3c(ccc(-c4ccncc4)c3=O)[C@@H]2N1C(=O)c1ccccc1F	nt	nt	nt	13	nt
O=C(CCCN1C(=O)/C(=C\c2ccccc2)SC1=S)Nc1ccc(O)cc1C(=O)O	-1	16	77*	5	i
CCCCOc1ccccc1N1CCN(CCCN2C(=O)C3CCCN3C2=O)CC1 (centres undefined)	nt	14	32*	-6	i
COc1ccc(CCNC(=O)c2ccc(Br)cc2)cc1	nt	31	42*	8	i
Cc1ccc2c(c1)NC(=O)c1cccnc1N2	-1	16	-2	0	i
COC(=S)Nc1cccc(C(F)(F)F)c1	0	13	-1	4	i
COc1ccc(NC(=O)CSc2cccc3cccnc23)c(OC)c1	-2	3	-3	4	i
Cc1ccc(-c2csc(N(CCO)CCCn3c(C(F)(F)F)nc4cc(C(F)(F)F)ccc43)n2)cc1	-2	4	-1	nt	i
CCN(CC)c1ccc(/C=N/NC(=S)NC)c(O)c1	-4	8	0	60*	i
COc1cccc(CNC(=O)C[C@H]2CC[C@H](NC(=O)C3CC3)[C@@H](CO)O2)c1	nt	nt	nt	-17	nt
SMILES	CAL PDZ FP-1	AI-2 QS mod	CAL PDZ FP-2	ARNT TACC3 PPI	Rce1 inh
O=C(NCc1ccc2c(c1)OCO2)c1ccc(Cl)nc1	0	-5	99*	-2	i
O=S1c2ccccc2Oc2ccccc21	-1	nt	-2	22	nt
Fc1ccccc1-c1nc(NCc2ccccc2)c2ccccc2n1	nt	2	nt	nt	i
CCCCC(=O)Nc1ccc(N2CCN(C(=O)CC)CC2)cc1	0	37	nt	-10	i
Cc1ccc(S(=O)(=O)N(C)C[C@@H]2Oc3c(NC(=O)NC4CCCCC4)cccc3C(=O)N([C@H](C)CO)C[C@@H]2C)cc1	nt	nt	nt	+	nt
CC(C)N1CCc2c(sc(NC(=O)c3ccc([N+](=O)[O-])o3)c2C(N)=O)C1	-2	-90*	-1	-11	i
Cc1ccc(C2(C)NC(=O)N(CC(=O)NNC(=O)c3ccoc3C)C2=O)cc1 (centres undefined)	-1	-41	-2	-2	i
Cc1c(C)n(Cc2ccc(F)cc2)c2ccc(C(=O)NCCN3CCOCC3)cc12	1	-8	90*	-6	i
O=[N+]([O-])c1cc2c(cc1CN1CCN(CCOCCO)CC1)OCO2	1	2	-1	-5	i
N#Cc1ccc(-c2ccc3c(c2)[C@H]2[C@H](CCN2C(=O)Cc2ccccc2)[C@H](CO)N3)cc1	nt	nt	nt	6	nt
CC(C)CCn1c(COc2ccccc2)n[nH]c1=S	-1	37	-1	nt	i
CC1Oc2ccccc2C=C1/C=N/Nc1ccc(C(=O)O)cc1 (centres undefined)	0	-92*	8	15	i
NC(=O)[C@@H]1CC2(CC(c3cccc(NC(=O)CC(c4ccccc4)c4ccccc4)c3)=NO2)CN1C(=O)c1ccc(Cl)cc1 (some centres undefined)	-1	17	0	-4	+
CN(C)S(=O)(=O)c1cccc(C(=O)OCC(=O)c2ccc3c(c2)NC(=O)CO3)c1	-3	-53	2	-14	i
Cc1ccc(OCc2cc(C(=O)NCCc3cccnc3)no2)cc1C	-1	-84*	-3	-8	i
O=C(N/N=C/c1ccc(O)cc1O)/C(=C/c1ccccc1)CCO	-2	29	0	70*	i
C[C@@H]1CN([C@H](C)CO)C(=O)Cc2cc(NC(=O)Cc3ccccc3)ccc2O[C@@H]1CN(C)S(=O)(=O)c1ccc(F)cc1	nt	nt	nt	3	nt
COc1ccc(/C=N/NC(=O)c2ccc3nc[nH]c3c2)c(OC)c1	-2	41	-1	nt	i
O=C(NCC1CCN(Cc2ccccc2Cl)CC1)Nc1ccccc1F	0	-11	-1	2	i
CN(C)N1C(=O)CC(N2CCCC2)C1=O (centres undefined)	-2	20	7	-6	i
COCC(C)n1c(C)cc(C(=O)COc2ccc(S(=O)(=O)N3CCOCC3)cc2Cl)c1C (centres undefined)	-3	nt	-1	3	nt
O=C(CCC(=O)Nc1ccc(F)cc1)N/N=C/c1ccccc1O	-2	17	-4	31	i
Cc1ccc(Nc2c(-c3ccccn3)nc3ccc(C)cn23)cc1	1	9	-2	28	i
CCC1(c2ccccc2)NC(=O)N(CC(=O)NC2(C#N)CCCCC2)C1=O (centres undefined)	-3	19	-3	5	i
c1ccc(-c2nnc(-c3ccncc3)nc2-c2ccccc2)cc1	-2	36	-6	2	+
